Assay results taken from ChEMBL document CHEMBL4152376, “Optimization of 8-Hydroxyquinolines as Inhibitors of Catechol O-Methyltransferase” (J Med Chem, 2018).

What was measured:
[1] = target: T1, Catechol O-methyltransferase (Homo sapiens, UniProt P21964); assay: Inhibition of c-terminal hexa-His tagged human MB-COMT expressed in HEK293 cell membrane homogenate using norepinephrine as substrate after 1 hr in presence of SAM by MTase glo methyltransferase assay
T1 sequence (P21964 whole entry): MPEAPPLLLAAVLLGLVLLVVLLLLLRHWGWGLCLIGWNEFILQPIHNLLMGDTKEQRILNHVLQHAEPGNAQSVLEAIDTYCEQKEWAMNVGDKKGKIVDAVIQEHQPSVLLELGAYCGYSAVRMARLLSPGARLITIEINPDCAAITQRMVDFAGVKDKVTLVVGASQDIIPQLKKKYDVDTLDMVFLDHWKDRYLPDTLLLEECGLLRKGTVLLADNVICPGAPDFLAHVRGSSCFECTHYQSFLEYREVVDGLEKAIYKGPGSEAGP
Procedure, shortened: (§1)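 Membrane homogenate of HEK293 cells expressing C-terminal His6 MB-COMT (human about 7 ng, rat about 4 ng per well, protein by Bradford […]). 20 µM SAM and 7 µM norepinephrine in 50 mM Tris, 5–10 mM MgCl2, 2.5 mM DTT, pH 6.9, final DMSO 1.5%. 1 h at 37 °C, then MTase-Glo luminescence. […] 4-parameter IC50 fit; triplicate points, three experiments.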

[2] = Clearance in rat hepatocytes assessed as per million cells; format: ADME, cell-based, Hepatocyte; details: read-out: CLH
[3] = target: T1, Catechol O-methyltransferase; assay: Inhibition of c-terminal hexa-His tagged human S-COMT expressed in HEK293-6E cell membrane homogenate using 7,8-dihydroxy-4-methylcoumarin as substrate after 1 hr in presence of SAM by MTase glo methyltransferase assay
Procedure, shortened: (§2)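 His6-tagged S-COMT (human or rat), expressed in 293-6E cells and purified by Ni-NTA and size exclusion, 1 ng per well. 20 µM SAM and 10 µM 7,8-dihydroxy-4-methylcoumarin in pH 6.9 Tris/MgCl2/DTT buffer, 1.5% DMSO. 1 h at 37 °C, then MTase-Glo luminescence read against a SAH standard curve. […] 4-parameter IC50; triplicate wells, three runs.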

[4] = test system: Rattus norvegicus; assay: Oral bioavailability in rat at 3/10 mg/kg; format: ADME, organism-based; details: in vivo
Procedure, shortened: (§3)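 Rat pharmacokinetics after a 1 mpk iv dose (n=3) and a 3 or 10 mpk oral dose (n=3).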

[5] = Half life in rat at 1 mg/kg, iv or 3/10 mg/kg, po; format: ADME, organism-based; details: in vivo; procedure, shortened: as §3
[6] = test system: Rattus norvegicus; assay: Volume of distribution at steady state in rat at 1 mg/kg, iv or 3/10 mg/kg, po; format: ADME, organism-based; details: in vivo; procedure, shortened: as §3
[7] = Efflux ratio of permeability in MDCK cells; format: ADME, cell-based, Canis lupus familiaris; details: dog
Procedure, shortened: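 Efflux ratio taken as […] transport across P-glycoprotein-expressing MDCK cells.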

[8] = Drug uptake in brain of C57BL/6J mouse at 10 mg/kg, ip measured at 1 hr post dose; format: ADME, organism-based; details: C57BL/6J, brain, read-out: Drug uptake
Procedure, shortened: (§4)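 Male C57BL/6J mice (8 weeks), single ip injection of 10 mg/kg suspended in 0.1% Tween80/0.1% antifoam/1% methylcellulose at 10 mL/kg. Two mice per timepoint; at 1 h, plasma separated at 4 °C and brain homogenized in 4 volumes PBS pH 7.4. Total brain and plasma levels measured.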

[9] = Plasma concentration C57BL/6J mouse at 10 mg/kg, ip measured at 1 hr post dose; format: ADME, organism-based; procedure, shortened: as §4
[10] = Apparent permeability of the compound in MDCK cells; format: ADME, cell-based, Canis lupus familiaris; details: dog
[11] = target: T2, Catechol O-methyltransferase (Rattus norvegicus, UniProt P22734); assay: Inhibition of c-terminal hexa-His tagged rat MB-COMT expressed in HEK293 cell membrane homogenate using norepinephrine as substrate after 1 hr in presence of SAM by MTase glo methyltransferase assay; procedure, shortened: as §1
T2 sequence (P22734 whole entry): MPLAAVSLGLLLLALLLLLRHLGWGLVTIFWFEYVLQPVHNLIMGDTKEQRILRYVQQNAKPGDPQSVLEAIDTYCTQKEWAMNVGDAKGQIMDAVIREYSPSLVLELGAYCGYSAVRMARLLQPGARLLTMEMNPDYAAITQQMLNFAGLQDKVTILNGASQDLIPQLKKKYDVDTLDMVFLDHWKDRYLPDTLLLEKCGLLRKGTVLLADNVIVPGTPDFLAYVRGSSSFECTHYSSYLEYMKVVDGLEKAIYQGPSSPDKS

[12] = target: T2, Catechol O-methyltransferase; assay: Inhibition of c-terminal hexa-His tagged rat S-COMT expressed in HEK293-6E cell membrane homogenate using 7,8-dihydroxy-4-methylcoumarin as substrate after 1 hr in presence of SAM by MTase glo methyltransferase assay; procedure, shortened: as §2
[13] = Fraction unbound in rat plasma by equilibrium dialysis; format: ADME, cell-free
Procedure, shortened: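 Percent free drug in mouse or rat plasma, measured by equilibrium dialysis.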

[14] = Unbound plasma concentration in Sprague-Dawley rat 10 mg/kg, po after 4 hrs by ES-UPLC analysis; format: ADME, organism-based; details: in vivo
Procedure, shortened: (§5)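 Sprague Dawley rats given 10 mg/kg po; CSF, plasma and brain collected at 4 h. Drug measured in CSF; free plasma and brain levels computed from total levels using plasma protein and brain tissue binding fractions. Free CSF derived from CSF binding by equilibrium dialysis with pooled rat CSF. Ratios taken from these values.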

[15] = Unbound drug level in brain of Sprague-Dawley rat at 10 mg/kg, po after 4 hrs by ES-UPLC analysis; format: ADME, organism-based; details: in vivo; procedure, shortened: as §5
[16] = Drug level in CSF of Sprague-Dawley rat at 10 mg/kg, po after 4 hrs by ES-UPLC analysis; format: ADME, organism-based, Cerebrospinal fluid; details: read-out: Drug uptake; procedure, shortened: as §5
[17] = Ratio of drug level in CSF of Sprague-Dawley rat to unbound plasma concentration in Sprague-Dawley rat at 10 mg/kg, po after 4 hrs by ES-UPLC analysis; format: ADME, organism-based; details: in vivo; procedure, shortened: as §5
[18] = Ratio of drug level in CSF of Sprague-Dawley rat to unbound brain concentration in Sprague-Dawley rat at 10 mg/kg, po after 4 hrs by ES-UPLC analysis; format: ADME, organism-based; details: in vivo; procedure, shortened: as §5
[19] = Ratio of unbound drug level in CSF of Sprague-Dawley rat to unbound plasma concentration in Sprague-Dawley rat at 10 mg/kg, po after 4 hrs by ES-UPLC analysis; format: ADME, organism-based; details: CSF and plasma; procedure, shortened: as §5
[20] = test system: Rattus norvegicus; assay: In vivo inhibition of COMT in Sprague-Dawley rat assessed as HVA levels in CSF at 10 mg/kg, po measured at 4 hrs post dose by LC-MS analysis relative to control; format: functional; design: scale not given: the % may be the effect or the level left
Procedure, shortened: (§6)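 Male Sprague Dawley rats (176–200 g on arrival) dosed orally at 10 mg/kg in Tween80/antifoam/methylcellulose suspension, 10 mL/kg, vehicle group as control (n=5–10). At 4 h under isoflurane, CSF drawn from cisterna magna. HVA and DOPAC quantified by LC-MS against standards in 0.01 M perchloric acid/aCSF with d5 internal standards. Reported as % of vehicle.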

[21] = test system: Rattus norvegicus; assay: In vivo inhibition of COMT in Sprague-Dawley rat assessed as DOPAC levels in CSF at 10 mg/kg, po measured at 4 hrs post dose by LC-MS analysis relative to control; format: functional; procedure, shortened: as §6
[22] = Protein binding in CSF of Sprague-Dawley rat at 2 uM by equilibrium dialysis; format: ADME, tissue-based, Cerebrospinal fluid; details: read-out: PB (converted)
Procedure, shortened: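 Binding in pooled rat CSF measured by equilibrium dialysis at 2 µM test concentration.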

[23] = Substrate activity at P-glycoprotein (unknown origin); format: ADME; details: human
[24] = Inhibition of P-glycoprotein (unknown origin); details: human
[25] = target: T3, Broad substrate specificity ATP-binding cassette transporter ABCG2 (Homo sapiens, UniProt Q9UNQ0); assay: Inhibition of BCRP (unknown origin); format: ADME
T3 sequence (Q9UNQ0 whole entry): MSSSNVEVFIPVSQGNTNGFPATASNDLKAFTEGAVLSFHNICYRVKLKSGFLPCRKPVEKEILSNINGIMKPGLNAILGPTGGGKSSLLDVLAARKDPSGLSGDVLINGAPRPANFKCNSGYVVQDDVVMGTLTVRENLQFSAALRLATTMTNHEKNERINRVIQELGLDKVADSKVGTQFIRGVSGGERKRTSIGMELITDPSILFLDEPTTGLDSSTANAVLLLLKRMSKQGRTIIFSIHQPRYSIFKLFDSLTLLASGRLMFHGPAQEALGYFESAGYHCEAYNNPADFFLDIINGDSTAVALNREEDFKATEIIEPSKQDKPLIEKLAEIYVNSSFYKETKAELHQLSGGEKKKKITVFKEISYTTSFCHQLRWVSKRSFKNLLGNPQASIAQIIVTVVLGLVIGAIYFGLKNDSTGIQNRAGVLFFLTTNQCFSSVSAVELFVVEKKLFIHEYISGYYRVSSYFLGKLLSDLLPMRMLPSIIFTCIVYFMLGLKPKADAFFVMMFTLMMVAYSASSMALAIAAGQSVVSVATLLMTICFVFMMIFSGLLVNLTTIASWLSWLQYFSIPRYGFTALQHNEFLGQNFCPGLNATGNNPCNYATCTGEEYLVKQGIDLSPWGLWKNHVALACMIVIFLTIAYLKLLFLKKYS

[26] = target: ATP-binding cassette sub-family C member 2 (Homo sapiens, UniProt Q92887); assay: Inhibition of MRP2 (unknown origin)
Chain of ATP-binding cassette sub-family C member 2 (Q92887 whole entry): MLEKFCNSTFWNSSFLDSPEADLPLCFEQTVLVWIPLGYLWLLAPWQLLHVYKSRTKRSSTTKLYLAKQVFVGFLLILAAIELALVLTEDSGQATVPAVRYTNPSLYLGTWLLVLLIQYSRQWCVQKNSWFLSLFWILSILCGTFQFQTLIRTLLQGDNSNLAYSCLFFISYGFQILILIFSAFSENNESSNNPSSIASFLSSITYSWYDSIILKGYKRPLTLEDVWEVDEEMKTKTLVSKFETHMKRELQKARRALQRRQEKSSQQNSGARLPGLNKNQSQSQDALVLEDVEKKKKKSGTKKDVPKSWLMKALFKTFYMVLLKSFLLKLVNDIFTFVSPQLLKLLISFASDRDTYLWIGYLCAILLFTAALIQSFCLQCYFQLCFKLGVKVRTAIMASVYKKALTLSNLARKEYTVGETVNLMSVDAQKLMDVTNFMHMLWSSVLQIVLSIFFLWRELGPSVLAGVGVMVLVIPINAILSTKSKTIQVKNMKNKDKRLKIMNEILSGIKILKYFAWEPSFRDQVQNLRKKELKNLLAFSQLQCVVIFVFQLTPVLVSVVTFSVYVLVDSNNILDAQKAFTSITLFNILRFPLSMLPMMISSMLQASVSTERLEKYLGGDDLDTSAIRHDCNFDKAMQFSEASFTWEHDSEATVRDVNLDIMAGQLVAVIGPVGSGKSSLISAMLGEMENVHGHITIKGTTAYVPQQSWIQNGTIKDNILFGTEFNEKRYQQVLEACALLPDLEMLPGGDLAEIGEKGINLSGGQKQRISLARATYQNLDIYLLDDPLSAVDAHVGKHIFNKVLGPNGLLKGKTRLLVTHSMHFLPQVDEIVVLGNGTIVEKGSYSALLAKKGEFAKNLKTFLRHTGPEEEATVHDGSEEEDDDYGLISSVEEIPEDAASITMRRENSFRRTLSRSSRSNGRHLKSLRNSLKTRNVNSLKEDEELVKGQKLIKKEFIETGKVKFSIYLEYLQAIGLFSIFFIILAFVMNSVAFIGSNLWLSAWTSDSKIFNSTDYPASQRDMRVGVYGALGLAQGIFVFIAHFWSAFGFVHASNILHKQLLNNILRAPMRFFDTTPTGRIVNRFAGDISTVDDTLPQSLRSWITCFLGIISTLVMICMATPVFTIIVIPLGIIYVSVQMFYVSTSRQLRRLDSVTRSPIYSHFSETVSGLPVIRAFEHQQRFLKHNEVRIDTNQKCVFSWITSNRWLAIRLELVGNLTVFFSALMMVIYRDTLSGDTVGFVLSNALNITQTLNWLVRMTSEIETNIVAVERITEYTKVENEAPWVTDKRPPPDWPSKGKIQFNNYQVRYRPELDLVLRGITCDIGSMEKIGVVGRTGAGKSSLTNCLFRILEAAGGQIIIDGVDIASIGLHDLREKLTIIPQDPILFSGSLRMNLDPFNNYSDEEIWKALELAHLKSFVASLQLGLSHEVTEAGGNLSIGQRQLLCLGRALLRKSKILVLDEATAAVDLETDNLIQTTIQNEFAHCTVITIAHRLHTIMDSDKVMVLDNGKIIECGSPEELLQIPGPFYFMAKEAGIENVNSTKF

Row | Structure (SMILES) | IC50 [1] [nM] | hepatocyte CLint [2] [µL/min/1e6 cells] | IC50 [3] [nM] | F [4] [%] | half-life [5] [h] | Vdss [6] [L/kg] | efflux ratio [7] | concentration at 1 h [8] [ng/g] | concentration at 1 h [9] [ng/mL] | IC50 [11] [nM] | IC50 [12] [nM] | Fu [13] | Cp(f) [14] [nM] | Drug uptake(free) [15] [nM] | concentration at 4 h [16] [nM] | Ratio [17] | Ratio [18] | Kp uu at 4 h [19] | Activity [20] [%] | CSF DOPAC level (% of vehicle) [21] [%] | further results
1 | Cc1ccc(S(=O)(=O)c2cc(Cl)c(O)c3ncccc23)cc1 | 316 | 78 | > 10000 | 45 | 0.31 | 0.67 | 2.2 | 1690 | 9780 |  |  |  |  |  |  |  |  |  |  |  | Papp [10]: > 10 ×10⁻⁶ cm/s
2 | O=S(=O)(c1cc(F)c(O)c2ncccc12)N1CCCC1 | 3.98 | 21 | 1580 | 73 | 2.8 | 2.2 | 1.2 | 110 | 1820 | < 1 | 3980 | 0.6 | 23 | 35 | 157 | 6.8 | 4.4 | 3.3 | 72 | 140 | fraction unbound at 2 µM [22]: 0.49; Activity [23]: Not Active; inhibition (INH) [24]: Not Active; inhibition (INH) [25]: Not Active; inhibition (INH) [26]: Not Active
3 | O=S(=O)(c1cc(F)c(O)c2ncccc12)C1CCCC1 | 2 | 19 | 2510 | 32 | 7.7 | 0.41 | 0.5 | 1910 | 6160 | < 1 | 7940 | 0.2 | 19 | 12.8 | 321 | 16.5 | 25 | 7.3 | 66 | 218 | fraction unbound at 2 µM [22]: 0.43
